Experiment [1] concerns the target T1, Retinoic acid receptor alpha (Homo sapiens) (UniProt P10276).
T1 sequence (whole entry): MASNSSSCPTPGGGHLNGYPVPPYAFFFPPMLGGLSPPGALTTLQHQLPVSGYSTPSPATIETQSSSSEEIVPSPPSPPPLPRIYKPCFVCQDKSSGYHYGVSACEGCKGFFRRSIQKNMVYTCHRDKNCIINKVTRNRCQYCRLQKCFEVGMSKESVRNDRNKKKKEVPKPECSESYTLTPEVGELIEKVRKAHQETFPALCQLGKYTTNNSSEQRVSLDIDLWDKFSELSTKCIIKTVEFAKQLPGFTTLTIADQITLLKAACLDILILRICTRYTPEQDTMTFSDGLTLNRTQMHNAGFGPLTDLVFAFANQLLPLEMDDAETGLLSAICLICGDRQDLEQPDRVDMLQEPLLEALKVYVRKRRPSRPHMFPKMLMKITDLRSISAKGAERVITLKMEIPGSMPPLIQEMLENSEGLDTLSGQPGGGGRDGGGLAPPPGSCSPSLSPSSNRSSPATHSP
Description: Activation of human RAR-alpha expressed in HEK293 cells coexpressing with tk-betaRE-Luc after 24 hrs by luciferase reporter gene assay. The class given is cell-based. An outline of the steps:
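Calcium phosphate transfection of HEK293 cells with 30 ng pCMX-hRAR-α, 120 ng tk-βRE-Luc and 30 ng pCMX-β-gal plus carrier pUC18 (600 ng DNA per well). Cells were washed 8 h later and incubated with compound in 10% FBS medium. Luciferase was normalized to β-galactosidase; triplicate or quadruplicate, representative of three experiments.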
In general terms: A reporter such as luciferase makes a cellular process visible.

The target in experiment [2] is T2, Oxysterols receptor LXR-alpha (Homo sapiens) (UniProt Q13133).
T2 sequence (whole entry): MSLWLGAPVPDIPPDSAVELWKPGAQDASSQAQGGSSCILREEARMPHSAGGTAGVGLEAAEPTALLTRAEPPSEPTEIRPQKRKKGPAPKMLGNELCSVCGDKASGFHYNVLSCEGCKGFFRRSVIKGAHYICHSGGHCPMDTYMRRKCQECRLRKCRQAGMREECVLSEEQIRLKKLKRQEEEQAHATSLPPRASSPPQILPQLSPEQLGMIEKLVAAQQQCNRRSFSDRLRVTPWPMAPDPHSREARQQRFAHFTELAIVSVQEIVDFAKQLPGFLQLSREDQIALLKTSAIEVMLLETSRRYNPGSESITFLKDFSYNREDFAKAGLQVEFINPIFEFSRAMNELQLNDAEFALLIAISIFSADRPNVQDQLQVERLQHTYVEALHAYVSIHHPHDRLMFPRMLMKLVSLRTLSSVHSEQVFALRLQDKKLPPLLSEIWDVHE
Description: Activation of human LXR-alpha expressed in HEK293 cells coexpressing with pGL4.1-DR4-Luc after 24 hrs by luciferase reporter gene assay. The class given is cell-based.

The next experiment has as its system RAW264.7. The experiment is described as follows: Activation of RXR/LXR heterodimer in mouse RAW264.7 cells assessed as increase in ABCA1 protein level at 10 uM after 24 hrs by Western blotting analysis. The class given is cell-based. In general terms: Immunoblotting shows a protein as a band on a membrane.
A further experiment relates to 3T3-L1. Description: Activation of PPARgamma/RXR heterodimer in mouse 3T3-L1 cell assessed as induction of adipogenesis at 10 uM after 6 days by Oil red O-staining. In kind it is cell-based. In outline: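 3T3-L1 cells grown to confluence, 2 days later induced 48 h with 10% FBS, 5 μg/mL insulin, 0.25 μM dexamethasone, 0.5 mM IBMX, then 48 h insulin-only medium; compounds in DMSO added to postdifferentiation medium for 4 days. Formalin-fixed (10%, 1 h, RT), stained with Oil red O, washed, visualized.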

Experiment [3] can be described thus: Activation of LXR in mouse C2C12 cells assessed as induction of ABCA1 mRNA expression at 10 uM after 24 hrs by quantitative RT-PCR analysis. In kind it is cell-based. An outline of the steps: (§1)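 C2C12 myoblasts grown in DMEM/10% FBS, differentiated at confluence in 2% horse serum, medium changed every other day for 5 days; myotubes treated 24 h with or without T0901317 (1 μM). Total RNA, DNase-treated, oligo(dT) RT from 0.5 μg, SYBR green qPCR; normalized to β-actin (delta-delta Ct), fold over vehicle; mean ± SD of four determinants, one of two experiments.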

Experiment [4] is described as follows: Activation of LXR in mouse C2C12 cells assessed as induction of LPL mRNA expression at 10 uM after 24 hrs by quantitative RT-PCR analysis. In kind it is cell-based.
Experiment [5] can be described thus: Activation of LXR in mouse C2C12 cells assessed as induction of SREBP1 mRNA expression at 10 uM after 24 hrs in presence of T0901317 by quantitative RT-PCR analysis. In kind it is cell-based. In outline: as §1
In the next experiment the test system is C2C12. Description: Induction of HMOX-1 mRNA level in mouse C2C12 cells at 10 uM after 24 hrs by quantitative RT-PCR analysis. In kind it is functional, cell-based. An outline of the steps:
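C2C12 myoblasts were differentiated in 2% horse serum, with medium changed every other day for 5 days. The myotubes were then exposed to compound at 10 μM for 24 h. mRNA was measured by SYBR green qRT-PCR from 0.5 μg total RNA, normalized to β-actin (ΔΔCt), and expressed as fold of vehicle. Four determinants, representative of two experiments.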

Experiment [6] addresses T3, Peroxisome proliferator-activated receptor delta (Mus musculus) (UniProt P35396).
T3 sequence (whole entry): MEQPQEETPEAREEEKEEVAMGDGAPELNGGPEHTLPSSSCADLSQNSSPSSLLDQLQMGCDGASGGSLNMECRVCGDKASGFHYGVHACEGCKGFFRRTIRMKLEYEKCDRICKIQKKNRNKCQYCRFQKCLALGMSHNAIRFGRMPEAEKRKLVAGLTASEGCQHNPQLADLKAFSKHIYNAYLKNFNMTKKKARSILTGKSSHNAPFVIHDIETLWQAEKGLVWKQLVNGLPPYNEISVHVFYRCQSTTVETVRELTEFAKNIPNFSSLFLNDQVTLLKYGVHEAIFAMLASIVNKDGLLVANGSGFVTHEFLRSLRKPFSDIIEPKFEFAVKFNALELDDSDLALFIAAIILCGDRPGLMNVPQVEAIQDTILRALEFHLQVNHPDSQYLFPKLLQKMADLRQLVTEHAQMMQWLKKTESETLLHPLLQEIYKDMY
Description: Activation of PPARdelta in mouse C2C12 cells assessed as induction of ANGPTL4 mRNA expression at 10 uM after 24 hrs by quantitative RT-PCR analysis. In kind it is cell-based. An outline of the steps: (§2)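 Differentiated C2C12 myotubes (2% horse serum, 5 days) exposed 24 h with or without PPARδ agonist GW501516 (1 μM). mRNA quantified by SYBR green real-time RT-PCR, normalized to β-actin by delta-delta Ct, and expressed as fold induction vs vehicle; means ± SD of four determinants from one of two independent experiments; one-way ANOVA with Bonferroni.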

Experiment [7] concerns the target T3, Peroxisome proliferator-activated receptor delta (Mus musculus). Description: Activation of PPARdelta in mouse C2C12 cells assessed as induction of CPT1A mRNA expression at 10 uM after 24 hrs by quantitative RT-PCR analysis. In kind it is cell-based. In outline:
as §2

The target is the same in experiment [8]. Description: Activation of PPARdelta in mouse C2C12 cells assessed as induction of FABP3 mRNA expression at 10 uM after 24 hrs by quantitative RT-PCR analysis. In kind it is cell-based. In outline: as §2

Activity calls are given as the source filed them. The calls are words filed in the database; no cut-off is given here.

On to `CC(C)=CCc1cc([C@@H]2CC(=O)c3ccc(O)c(CC=C(C)C)c3O2)cc2c1OC(C(C)(C)O)C2` (stereo partly specified), for which the result in experiment [1], in experiment [2] and in experiment [5] was inactive. Besides, the outcome (with RAW264.7; in the experiment with 3T3-L1; in [3]; in experiment [4]; in the experiment with C2C12; in experiment [6]) was Active. The outcome in [7] and in [8] was Active.

Values taken from ChEMBL document CHEMBL3351942, “Rexinoids isolated from Sophora tonkinensis with a gene expression profile distinct from the synthetic rexinoid bexarotene” (J Nat Prod, 2014).
